# Source: ChEMBL document CHEMBL1129280, “3-Benzisothiazolylpiperazine derivatives as potential atypical antipsychotic agents” (J Med Chem, 1996)
# Tests used:
# Rattus norvegicus [1] = assay: Dose (administered orally) inhibiting amphetamine-induced locomotor behavior in rats; assay type: functional; conditions: po
# [2] = biological target: T1, Adrenergic receptor alpha-1 (Rattus norvegicus, UniProt P15823+P23944+P43140); assay: Displacement of [3H]prazosin from rat brain Alpha-1 adrenergic receptor
# T1 sequence (P15823 whole entry): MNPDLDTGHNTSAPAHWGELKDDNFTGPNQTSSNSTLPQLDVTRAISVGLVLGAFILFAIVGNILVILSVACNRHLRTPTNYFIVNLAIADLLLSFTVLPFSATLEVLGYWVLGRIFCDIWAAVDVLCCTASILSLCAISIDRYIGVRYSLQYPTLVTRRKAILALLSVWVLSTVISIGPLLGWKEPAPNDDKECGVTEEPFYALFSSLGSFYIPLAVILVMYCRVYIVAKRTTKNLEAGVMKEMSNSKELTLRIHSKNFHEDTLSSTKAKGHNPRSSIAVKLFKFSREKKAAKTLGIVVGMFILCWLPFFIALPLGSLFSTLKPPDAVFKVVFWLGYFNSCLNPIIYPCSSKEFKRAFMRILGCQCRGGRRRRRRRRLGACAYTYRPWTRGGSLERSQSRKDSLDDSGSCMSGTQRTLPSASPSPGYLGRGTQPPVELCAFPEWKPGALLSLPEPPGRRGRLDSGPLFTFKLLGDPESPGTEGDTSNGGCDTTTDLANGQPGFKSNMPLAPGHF
# T1 sequence (P23944 whole entry): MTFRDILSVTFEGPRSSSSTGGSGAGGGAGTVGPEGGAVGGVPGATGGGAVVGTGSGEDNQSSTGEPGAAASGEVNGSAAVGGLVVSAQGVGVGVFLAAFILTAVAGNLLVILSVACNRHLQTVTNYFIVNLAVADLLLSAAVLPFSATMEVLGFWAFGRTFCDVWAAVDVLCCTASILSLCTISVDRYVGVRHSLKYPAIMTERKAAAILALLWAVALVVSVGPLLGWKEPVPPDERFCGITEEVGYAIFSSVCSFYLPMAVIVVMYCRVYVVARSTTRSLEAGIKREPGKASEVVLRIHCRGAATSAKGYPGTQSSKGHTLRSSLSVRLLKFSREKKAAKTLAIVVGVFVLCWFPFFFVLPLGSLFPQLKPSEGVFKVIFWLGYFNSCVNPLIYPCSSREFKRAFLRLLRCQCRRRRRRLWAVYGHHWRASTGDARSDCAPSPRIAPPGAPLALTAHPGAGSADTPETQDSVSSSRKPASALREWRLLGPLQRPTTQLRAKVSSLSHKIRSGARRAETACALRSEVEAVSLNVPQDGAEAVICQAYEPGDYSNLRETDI
# T1 sequence (P43140 whole entry): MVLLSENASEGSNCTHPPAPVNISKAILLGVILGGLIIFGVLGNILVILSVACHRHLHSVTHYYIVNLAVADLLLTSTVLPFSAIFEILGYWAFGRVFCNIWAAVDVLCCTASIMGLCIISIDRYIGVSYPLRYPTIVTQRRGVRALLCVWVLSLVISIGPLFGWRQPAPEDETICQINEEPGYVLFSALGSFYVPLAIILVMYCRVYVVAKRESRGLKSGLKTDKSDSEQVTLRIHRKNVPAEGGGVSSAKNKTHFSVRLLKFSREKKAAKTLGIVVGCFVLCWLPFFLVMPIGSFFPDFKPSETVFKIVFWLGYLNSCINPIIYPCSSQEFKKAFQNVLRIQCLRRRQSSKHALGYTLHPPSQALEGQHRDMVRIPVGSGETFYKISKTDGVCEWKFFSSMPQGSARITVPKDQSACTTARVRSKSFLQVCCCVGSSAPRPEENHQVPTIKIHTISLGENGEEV
# Rattus norvegicus [3] = assay: Dose (administered orally) inhibiting apomorphine-induced stereotypy in rats; assay type: functional; conditions: po
# How it was run: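 Rats dosed orally with vehicle or compound and observed in clear cages; apomorphine HCl 0.75 mg/kg sc given 3 h later. Stereotypy rated blind on a 0–4 scale starting 10 min after apomorphine, every 10 min, five ratings in all.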
# Rattus norvegicus [4] = assay: Dose inducing catalepsy in rats after oral administration; assay type: functional
# How it was run: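 Oral dose of compound or vehicle; rats tested 120 and 180 min later with forepaws on a horizontal bar (9 mm diameter, 10 cm high). Latency to climb down recorded, 90 s maximum, score averaged over two trials; 20 s mean immobility was the catalepsy criterion. ED20s dose extrapolated by linear regression.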
# Rattus norvegicus [5] = assay: Dose inhibiting conditioned avoidance response in rats after oral administration; assay type: functional
# How it was run: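 Each test day, 30 predrug avoidance trials in the morning; in the afternoon, oral compound or vehicle, then 30 more trials starting 120 min later. Predrug and postdrug avoidances compared by repeated-measures ANOVA with Newman-Keuls test; ID50 from linear regression of dose-response data.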
# Rattus norvegicus [6] = assay: Dose (administered orally) inhibiting spontaneous locomotor behavior in rats; assay type: functional; conditions: po
# How it was run: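 At the start of the 12 h dark cycle, rats were dosed orally with vehicle or compound and placed at once in unfamiliar activity chambers. Horizontal locomotion recorded over 4 h.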
# [7] = biological target: T1, Adrenergic receptor alpha-1; assay: Displacement of [3H]prazosin from Alpha-1 adrenergic receptor in rat brain; assay type: tissue-based
SMILES,Log Ki [2],Ki [7],ED50 (Rattus norvegicus [1]),ED50 (Rattus norvegicus [3]),ED50 (Rattus norvegicus [4]),ED50 (Rattus norvegicus [5]),ED50 (Rattus norvegicus [6])
O=C1Cc2cc(CCN3CCN(c4nsc5ccccc45)CC3)c(F)cc2N1,-8.19,6.5 nM,1 mg/kg,9.1 mg/kg,17.8 mg/kg,9 mg/kg,3.1 mg/kg
O=C1Nc2ccc(CCN3CCN(c4nsc5ccccc45)CC3)cc2C12CCCC2,-8.29,5.1 nM,5.8 mg/kg,9 mg/kg,32 mg/kg,,
CC1(C)C(=O)Nc2ccc(CCN3CCN(c4nsc5ccccc45)CC3)cc21,-8.68,2.1 nM,2.3 mg/kg,10 mg/kg,17.8 mg/kg,2.6 mg/kg,10.7 mg/kg
CN1CCN(C2=Nc3cc(Cl)ccc3Nc3ccccc32)CC1 [CLOZAPINE],,,12.8 mg/kg,> 32 mg/kg,> 32 mg/kg,> 17.8 mg/kg,8.18 mg/kg
O=C(CCCN1CCC(O)(c2ccc(Cl)cc2)CC1)c1ccc(F)cc1 [HALOPERIDOL],,,0.14 mg/kg,0.25 mg/kg,0.79 mg/kg,0.93 mg/kg,0.68 mg/kg
Cc1nc2n(c(=O)c1CCN1CCC(c3noc4cc(F)ccc34)CC1)CCCC2 [RISPERIDONE],,,0.44 mg/kg,1.8 mg/kg,5.7 mg/kg,1.6 mg/kg,1.2 mg/kg
O=C1CC2(CCCC2)CC(=O)N1CCCCN1CCN(c2nsc3ccccc23)CC1 [TIOSPIRONE],-8.83,1.5 nM,4.8 mg/kg,18.8 mg/kg,20.1 mg/kg,11.7 mg/kg,15.5 mg/kg
O=C1Cc2cc(CCN3CCN(c4nsc5ccccc45)CC3)c(Cl)cc2N1 [ZIPRASIDONE],-7.98,11 nM,1.5 mg/kg,2.4 mg/kg,12.1 mg/kg,2.6 mg/kg,8.9 mg/kg

# Continued, in another order:
Log Ki [2],Ki [7],SMILES,ED50 (Rattus norvegicus [1]),ED50 (Rattus norvegicus [3]),ED50 (Rattus norvegicus [4]),ED50 (Rattus norvegicus [5]),ED50 (Rattus norvegicus [6])
-8.63,2.3 nM,Oc1nc2ccc(CCN3CCN(c4nsc5ccccc45)CC3)cc2s1,2.7 mg/kg,23.8 mg/kg,> 56 mg/kg,12.3 mg/kg,2.7 mg/kg
-8.35,4.5 nM,CCN1C(=O)Cc2cc(CCN3CCN(c4nsc5ccccc45)CC3)ccc21,1.1 mg/kg,4.7 mg/kg,10 mg/kg,1.8 mg/kg,2.1 mg/kg
-8.38,4.2 nM,Oc1nc2ccc(CCN3CCN(c4nsc5ccccc45)CC3)cc2o1,4.2 mg/kg,21.6 mg/kg,> 32 mg/kg,17.8 mg/kg,9.8 mg/kg
-8.52,3 nM,O=C1Cc2cc(CCN3CCN(c4nsc5ccccc45)CC3)ccc2N1,1.4 mg/kg,8.4 mg/kg,18.8 mg/kg,6.7 mg/kg,8.5 mg/kg
